Test results from ChEMBL document CHEMBL1127845, “Synthesis and antitumor activity of novel 6-alkyl-6-demethylmitomycins” (J Med Chem, 1994).

What was measured:
CCRF S-180 [1] = test: Optimal dose against sarcoma 180 tumor in ddY mice; format: functional, Mus musculus
Summary of the method: (§1)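 Sarcoma 180 cells implanted subcutaneously in the axillary region of ddY mice on day 0. Compounds given intravenously on day 1. Tumor volume determined by a previously described method and expressed as treated/control. ED50 is the dose giving 50% inhibition of tumor growth, taken from the dose–response curve. Optimal dose also recorded.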

CCRF S-180 [2] = test: Treated versus control value of tumor volume was measured in ddY mice; format: functional, Mus musculus; summary of the method: as §1
HeLa = test: In vitro anticellular activity against HeLa S3 cells; format: functional, cell-based; conditions: Homo sapiens
Summary of the method: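 HeLa S3 cells seeded in 96-well plates on day 0, then exposed to compound for 1 h on day 1. Anticellular activity determined by a previously described method.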

CCRF S-180 [3] = test: Effective dose that gave 50 percent inhibition of sarcoma 180 tumor growth in ddY mice; format: functional; conditions: Mus musculus; summary of the method: as §1

Structure (SMILES) | OD (CCRF S-180 [1]) [mg/kg] | T/C (CCRF S-180 [2]) | IC50 (HeLa) [nM] | ED50 (CCRF S-180 [3]) [mg/kg]
CCC1=C(N)C(=O)C2=C(C1=O)N1C[C@H]3[C@H](N3C)[C@]1(OC)[C@@H]2COC(N)=O (stereo partly specified) | 46 | 1.02 | – | –
CCCCCCCCCCCCCCCCCCCC1=C(OC)C(=O)C2=C(C1=O)N1C[C@@H]3N[C@@H]3[C@]1(OC)[C@@H]2COC(N)=O [6-DEMETHYL-6-N-NONADECYLMITOMYCIN A] | 46 | 0.69 | 7300 | –
CCCCCCCCCCCC1=C(OC)C(=O)C2=C(C1=O)N1C[C@@H]3N[C@@H]3[C@]1(OC)[C@@H]2COC(N)=O [6-DEMETHYL-6-N-UNDECYLMITOMYCIN A] | 20 | 0.8 | 640 | –
CCCCCC1=C(N)C(=O)C2=C(C1=O)N1C[C@@H]3N[C@@H]3[C@]1(OC)[C@@H]2COC(N)=O | – | – | > 10000 | –
CCC1=C(N)C(=O)C2=C(C1=O)N1C[C@H]3[C@H](N3C)[C@]1(O)[C@H]2COC(N)=O (stereo partly specified) | 20 | 0.8 | > 10000 | –
COC1=C(CC(C)C)C(=O)C2=C(C1=O)[C@H](COC(N)=O)[C@@]1(O)[C@@H]3[C@H](CN21)N3C (stereo partly specified) [6-DEMETHYL-6-(2-METHYLPROPYL)MITOMYCIN B] | 20 | 0.71 | 6100 | –
CO[C@@]12[C@H](COC(N)=O)C3=C(C(=O)C(C)=C(N)C3=O)N1C[C@@H]1N[C@@H]12 [MITOMYCIN] | 6 | 0.26 | 590 | 1.7
CCCCCC1=C(OC)C(=O)C2=C(C1=O)N1C[C@@H]3N[C@@H]3[C@]1(OC)[C@@H]2COC(N)=O [6-DEMETHYL-6-N-PENTYLMITOMYCIN A] | 30 | 0.37 | 87 | 19
CO[C@@]12[C@H](COC(N)=O)C3=C(C(=O)C(CC[N+](=O)[O-])=C(N)C3=O)N1C[C@@H]1N[C@@H]12 | 15 | 0.44 | 1500 | 8
CCC1=C(N)C(=O)C2=C(C1=O)N1C[C@@H]3N[C@@H]3[C@]1(OC)[C@@H]2COC(N)=O.ClC(Cl)Cl | 46 | 0.42 | > 10000 | 38
COC1=C(CC(C)C)C(=O)C2=C(C1=O)[C@@H](COC(N)=O)[C@@]1(OC)[C@H]3N[C@H]3CN21 | – | – | 200 | –
CCC1=C(OC)C(=O)C2=C(C1=O)N1C[C@@H]3N[C@@H]3[C@]1(OC)[C@@H]2COC(N)=O [6-DEMETHYL-6-ETHYLMITOMYCIN A] | 7.4 | 0.1 | 17 | 2.8
CCCCCCCCCCCC1=C(N)C(=O)C2=C(C1=O)N1C[C@@H]3N[C@@H]3[C@]1(OC)[C@@H]2COC(N)=O | – | – | > 10000 | –
COC1=C(Cc2ccccc2)C(=O)C2=C(C1=O)[C@@H](COC(N)=O)[C@@]1(OC)[C@H]3N[C@H]3CN21 | 30 | 0.43 | 63 | 23
CCCCCCCCCCCCCCCCCCCC1=C(N)C(=O)C2=C(C1=O)N1C[C@@H]3N[C@@H]3[C@]1(OC)[C@@H]2COC(N)=O | – | – | 9000 | –
COC1=C(C)C(=O)C2=C(C1=O)[C@@H](COC(N)=O)[C@@]1(OC)[C@H]3N[C@H]3CN21 [MITOMYCIN A] | 1.8 | 0.2 | – | 1.3
COC1=C(Cc2ccccc2)C(=O)C2=C(C1=O)[C@H](COC(N)=O)[C@@]1(O)[C@@H]3[C@H](CN21)N3C (stereo partly specified) [6-BENZYL-6-DEMETHYLMITOMYCIN B] | 46 | 0.41 | 520 | 37
CO[C@@]12[C@H](COC(N)=O)C3=C(C(=O)C(CC(C)C)=C(N)C3=O)N1C[C@@H]1N[C@@H]12 | 46 | 0.78 | > 10000 | –
CCC1=C(OC)C(=O)C2=C(C1=O)N1C[C@H]3[C@H](N3C)[C@]1(O)[C@H]2COC(N)=O (stereo partly specified) | 30 | 0.39 | 300 | 14
CO[C@@]12[C@H](COC(N)=O)C3=C(C(=O)C(Cc4ccccc4)=C(N)C3=O)N1C[C@@H]1N[C@@H]12 | – | – | > 10000 | –
C=CCC1=C(N)C(=O)C2=C(C1=O)N1C[C@@H]3N[C@@H]3[C@]1(OC)[C@@H]2COC(N)=O | – | – | 10000 | –
CCCCCC1=C(OC)C(=O)C2=C(C1=O)N1C[C@H]3[C@H](N3C)[C@]1(O)[C@H]2COC(N)=O (stereo partly specified) | 20 | 0.79 | 3100 | –
